ChEMBL document CHEMBL1795297, “Design, synthesis and molecular docking studies of novel triazole as antifungal agent” (2011)
≈ marks a conversion by molar mass, not a printed value.

Columns and labels:
Format in all cases: functional
Cryptococcus neoformans = assay: Antifungal activity against Cryptococcus neoformans ATCC BLS108 after 72 hrs by micro-broth dilution method; details: ATCC BLS108, 72 h
In short: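 Quality-control ATCC strain included in each assay. Microbroth dilution per NCCLS M27-A2. DMSO-dissolved compounds were serially diluted in growth medium, inoculated and held at 35 °C, with MIC read at 72 h. MIC80 is the first well showing about 80% growth reduction versus the drug-free well. Tests were done in triplicate and the mean reported.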

Candida albicans = assay: Antifungal activity against Candida albicans ATCC Y0109 after 24 hrs by micro-broth dilution method; details: ATCC Y0109, 24 h
In short: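 ATCC quality-control strain, tested in every assay. NCCLS M27-A2 broth microdilution. Compounds were dissolved in DMSO, serially diluted in growth medium, inoculated and incubated at 35 °C, with growth read at 24 h. MIC80 is the first well with about 80% growth reduction relative to the drug-free control. Each test was run three times and the mean of replicates taken.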

Aspergillus fumigatus = assay: Antifungal activity against Aspergillus fumigatus clinical isolate by micro-broth dilution method
In short: (§1)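 Clinical isolate. MIC by broth microdilution following the NCCLS M27-A2 reference method for yeasts. Compounds were dissolved in DMSO, serially diluted in growth medium, inoculated and incubated at 35 °C. MIC80 is the first well with about 80% less growth than the drug-free well. Each test was run three times and the mean of replicates reported.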

Candida parapsilosis = assay: Antifungal activity against Candida parapsilosis clinical isolate by micro-broth dilution method; details: Lodderomyces parapsilosis; in short: as §1
Trichophyton rubrum = assay: Antifungal activity against Trichophyton rubrum clinical isolate by micro-broth dilution method; in short: as §1
Candida tropicalis = assay: Antifungal activity against Candida tropicalis clinical isolate by micro-broth dilution method; in short: as §1
Nannizzia gypsea = assay: Antifungal activity against Microsporum gypseum clinical isolate by micro-broth dilution method; in short: as §1
[1] = Antifungal activity against Fonsecaea compacta clinical isolate by micro-broth dilution method; in short: as §1

Compound	MIC80 (Cryptococcus neoformans) [µg/mL]	MIC80 (Candida albicans) [µg/mL]	MIC80 (Aspergillus fumigatus) [µg/mL]	MIC80 (Candida parapsilosis) [µg/mL]	MIC80 (Trichophyton rubrum) [µg/mL]	MIC80 (Candida tropicalis) [µg/mL]	MIC80 (Nannizzia gypsea) [µg/mL]	MIC80 [1] [µg/mL]
COc1ccc(/C=C/C(=O)Nc2ccc(N3CCN(CC(O)(Cn4cncn4)c4ccc(F)cc4F)CC3)c(C(F)(F)F)c2)cc1OC (stereo unspecified)	1 (≈ 1.49 µM)	1 (≈ 1.49 µM)	4 (≈ 5.95 µM)					
COc1ccc(C(=O)Nc2ccc(N3CCN(CC(O)(Cn4cncn4)c4ccc(F)cc4F)CC3)c(C(F)(F)F)c2)cc1 (stereo unspecified)	1 (≈ 1.62 µM)	1 (≈ 1.62 µM)	4 (≈ 6.49 µM)	1 (≈ 1.62 µM)	1 (≈ 1.62 µM)	1 (≈ 1.62 µM)	1 (≈ 1.62 µM)	16 (≈ 25.9 µM)
CCCC(=O)Nc1ccc(N2CCN(CC(O)(Cn3cncn3)c3ccc(F)cc3F)CC2)c(C(F)(F)F)c1 (stereo unspecified)	1 (≈ 1.81 µM)	1 (≈ 1.81 µM)	> 64	0.25 (≈ 0.452 µM)	4 (≈ 7.24 µM)	1 (≈ 1.81 µM)	1 (≈ 1.81 µM)	4 (≈ 7.24 µM)
OC(Cn1cncn1)(Cn1cncn1)c1ccc(F)cc1F [FLUCONAZOLE]	1 (≈ 3.27 µM)	4 (≈ 13.1 µM)	64 (≈ 209 µM)	1 (≈ 3.27 µM)	0.25 (≈ 0.816 µM)	1 (≈ 3.27 µM)	0.25 (≈ 0.816 µM)	16 (≈ 52.2 µM)
CCCCCCC(=O)Nc1ccc(N2CCN(CC(O)(Cn3cncn3)c3ccc(F)cc3F)CC2)c(C(F)(F)F)c1 (stereo unspecified)	1 (≈ 1.68 µM)	1 (≈ 1.68 µM)	> 64	4 (≈ 6.73 µM)	4 (≈ 6.73 µM)	4 (≈ 6.73 µM)	4 (≈ 6.73 µM)	16 (≈ 26.9 µM)
CC(C)C(=O)Nc1ccc(N2CCN(CC(O)(Cn3cncn3)c3ccc(F)cc3F)CC2)c(C(F)(F)F)c1 (stereo unspecified)	1 (≈ 1.81 µM)	0.25 (≈ 0.452 µM)	64 (≈ 116 µM)	0.25 (≈ 0.452 µM)	1 (≈ 1.81 µM)	1 (≈ 1.81 µM)	1 (≈ 1.81 µM)	4 (≈ 7.24 µM)
C[C@@H](c1ncncc1F)[C@](O)(Cn1cncn1)c1ccc(F)cc1F [VORICONAZOLE]	0.0156 (≈ 0.0447 µM)	0.0156 (≈ 0.0447 µM)	1 (≈ 2.86 µM)	1 (≈ 2.86 µM)	0.0039 (≈ 0.0112 µM)	0.25 (≈ 0.716 µM)	0.0039 (≈ 0.0112 µM)	0.0156 (≈ 0.0447 µM)
O=C(/C=C/c1ccccc1[N+](=O)[O-])Nc1ccc(N2CCN(CC(O)(Cn3cncn3)c3ccc(F)cc3F)CC2)c(C(F)(F)F)c1 (stereo unspecified)	0.25 (≈ 0.38 µM)	0.25 (≈ 0.38 µM)	> 64					
O=C(Nc1ccc(N2CCN(CC(O)(Cn3cncn3)c3ccc(F)cc3F)CC2)c(C(F)(F)F)c1)c1ccc(F)cc1 (stereo unspecified)	16 (≈ 26.5 µM)	4 (≈ 6.62 µM)	4 (≈ 6.62 µM)	0.25 (≈ 0.414 µM)	4 (≈ 6.62 µM)	1 (≈ 1.65 µM)	1 (≈ 1.65 µM)	4 (≈ 6.62 µM)
O=C(Nc1ccc(N2CCN(CC(O)(Cn3cncn3)c3ccc(F)cc3F)CC2)c(C(F)(F)F)c1)c1cccc(C(F)(F)F)c1 (stereo unspecified)	0.0625 (≈ 0.0955 µM)	0.0625 (≈ 0.0955 µM)	16 (≈ 24.4 µM)					
COc1cccc(OC)c1/C=C/C(=O)Nc1ccc(N2CCN(CC(O)(Cn3cncn3)c3ccc(F)cc3F)CC2)c(C(F)(F)F)c1 (stereo unspecified)	1 (≈ 1.49 µM)	0.25 (≈ 0.372 µM)	> 64					
O=C(Nc1ccc(N2CCN(CC(O)(Cn3cncn3)c3ccc(F)cc3F)CC2)c(C(F)(F)F)c1)c1ccc(Cl)cc1Cl (stereo unspecified)	0.25 (≈ 0.381 µM)	0.25 (≈ 0.381 µM)	0.25 (≈ 0.381 µM)					
O=C(Nc1ccc(N2CCN(CC(O)(Cn3cncn3)c3ccc(F)cc3F)CC2)c(C(F)(F)F)c1)c1ccncc1 (stereo unspecified)	0.25 (≈ 0.425 µM)	0.0625 (≈ 0.106 µM)	1 (≈ 1.7 µM)					
O=C(Nc1ccc(N2CCN(CC(O)(Cn3cncn3)c3ccc(F)cc3F)CC2)c(C(F)(F)F)c1)c1cccnc1 (stereo unspecified)	0.25 (≈ 0.425 µM)	0.0625 (≈ 0.106 µM)	4 (≈ 6.81 µM)					
O=C(Nc1ccc(N2CCN(CC(O)(Cn3cncn3)c3ccc(F)cc3F)CC2)c(C(F)(F)F)c1)c1ccccc1 (stereo unspecified)	0.25 (≈ 0.426 µM)	1 (≈ 1.7 µM)	4 (≈ 6.82 µM)	0.25 (≈ 0.426 µM)	1 (≈ 1.7 µM)	1 (≈ 1.7 µM)	1 (≈ 1.7 µM)	4 (≈ 6.82 µM)
O=C(Nc1ccc(N2CCN(CC(O)(Cn3cncn3)c3ccc(F)cc3F)CC2)c(C(F)(F)F)c1)c1ccco1 (stereo unspecified)	0.25 (≈ 0.434 µM)	0.0625 (≈ 0.108 µM)	1 (≈ 1.73 µM)					

Compound	MIC80 (Cryptococcus neoformans) [µg/mL]	MIC80 (Candida albicans) [µg/mL]	MIC80 (Aspergillus fumigatus) [µg/mL]	MIC80 (Candida parapsilosis) [µg/mL]	MIC80 (Trichophyton rubrum) [µg/mL]	MIC80 (Candida tropicalis) [µg/mL]	MIC80 (Nannizzia gypsea) [µg/mL]	MIC80 [1] [µg/mL]
O=C(/C=C/c1ccc(F)cc1)Nc1ccc(N2CCN(CC(O)(Cn3cncn3)c3ccc(F)cc3F)CC2)c(C(F)(F)F)c1 (stereo unspecified)	0.25 (≈ 0.396 µM)	0.0156 (≈ 0.0247 µM)	4 (≈ 6.34 µM)					
O=C(/C=C/c1cccc([N+](=O)[O-])c1)Nc1ccc(N2CCN(CC(O)(Cn3cncn3)c3ccc(F)cc3F)CC2)c(C(F)(F)F)c1 (stereo unspecified)	0.0625 (≈ 0.095 µM)	0.25 (≈ 0.38 µM)	4 (≈ 6.08 µM)					
O=C(/C=C/c1ccc([N+](=O)[O-])cc1)Nc1ccc(N2CCN(CC(O)(Cn3cncn3)c3ccc(F)cc3F)CC2)c(C(F)(F)F)c1 (stereo unspecified)	0.25 (≈ 0.38 µM)	0.0156 (≈ 0.0237 µM)	4 (≈ 6.08 µM)					
CCCCC(=O)Nc1ccc(N2CCN(CC(O)(Cn3cncn3)c3ccc(F)cc3F)CC2)c(C(F)(F)F)c1 (stereo unspecified)	4 (≈ 7.06 µM)	1 (≈ 1.76 µM)	> 64	0.25 (≈ 0.441 µM)	4 (≈ 7.06 µM)	1 (≈ 1.76 µM)	4 (≈ 7.06 µM)	4 (≈ 7.06 µM)
O=C(/C=C/c1ccccc1Cl)Nc1ccc(N2CCN(CC(O)(Cn3cncn3)c3ccc(F)cc3F)CC2)c(C(F)(F)F)c1 (stereo unspecified)	0.25 (≈ 0.386 µM)	0.0625 (≈ 0.0966 µM)	4 (≈ 6.18 µM)					
CCc1ccc(C(=O)Nc2ccc(N3CCN(CC(O)(Cn4cncn4)c4ccc(F)cc4F)CC3)c(C(F)(F)F)c2)cc1 (stereo unspecified)	0.0625 (≈ 0.102 µM)	0.25 (≈ 0.407 µM)	4 (≈ 6.51 µM)					
O=C(/C=C/c1ccc(Cl)c(Cl)c1)Nc1ccc(N2CCN(CC(O)(Cn3cncn3)c3ccc(F)cc3F)CC2)c(C(F)(F)F)c1 (stereo unspecified)	0.25 (≈ 0.367 µM)	0.25 (≈ 0.367 µM)	4 (≈ 5.87 µM)					
O=C(/C=C/c1ccco1)Nc1ccc(N2CCN(CC(O)(Cn3cncn3)c3ccc(F)cc3F)CC2)c(C(F)(F)F)c1 (stereo unspecified)	0.25 (≈ 0.415 µM)	0.25 (≈ 0.415 µM)	4 (≈ 6.64 µM)					
O=C(/C=C/c1cccc(Br)c1)Nc1ccc(N2CCN(CC(O)(Cn3cncn3)c3ccc(F)cc3F)CC2)c(C(F)(F)F)c1 (stereo unspecified)	0.25 (≈ 0.362 µM)	0.25 (≈ 0.362 µM)	1 (≈ 1.45 µM)					
O=C(/C=C/c1cccc(Cl)c1)Nc1ccc(N2CCN(CC(O)(Cn3cncn3)c3ccc(F)cc3F)CC2)c(C(F)(F)F)c1 (stereo unspecified)	0.25 (≈ 0.386 µM)	0.25 (≈ 0.386 µM)	4 (≈ 6.18 µM)					
O=C(/C=C/c1ccccc1F)Nc1ccc(N2CCN(CC(O)(Cn3cncn3)c3ccc(F)cc3F)CC2)c(C(F)(F)F)c1 (stereo unspecified)	0.25 (≈ 0.396 µM)	0.0625 (≈ 0.0991 µM)	4 (≈ 6.34 µM)					
O=C(/C=C/c1cccc(F)c1)Nc1ccc(N2CCN(CC(O)(Cn3cncn3)c3ccc(F)cc3F)CC2)c(C(F)(F)F)c1 (stereo unspecified)	0.25 (≈ 0.396 µM)	0.25 (≈ 0.396 µM)	16 (≈ 25.4 µM)					
Cc1ccc(/C=C/C(=O)Nc2ccc(N3CCN(CC(O)(Cn4cncn4)c4ccc(F)cc4F)CC3)c(C(F)(F)F)c2)cc1 (stereo unspecified)	1 (≈ 1.6 µM)	0.25 (≈ 0.399 µM)	4 (≈ 6.38 µM)					
N#Cc1cccc(/C=C/C(=O)Nc2ccc(N3CCN(CC(O)(Cn4cncn4)c4ccc(F)cc4F)CC3)c(C(F)(F)F)c2)c1 (stereo unspecified)	0.25 (≈ 0.392 µM)	0.25 (≈ 0.392 µM)	4 (≈ 6.27 µM)					
O=C(/C=C/c1ccc(Cl)cc1)Nc1ccc(N2CCN(CC(O)(Cn3cncn3)c3ccc(F)cc3F)CC2)c(C(F)(F)F)c1 (stereo unspecified)	0.25 (≈ 0.386 µM)	1 (≈ 1.55 µM)	1 (≈ 1.55 µM)					
O=C(/C=C/c1ccc(Br)cc1)Nc1ccc(N2CCN(CC(O)(Cn3cncn3)c3ccc(F)cc3F)CC2)c(C(F)(F)F)c1 (stereo unspecified)	0.25 (≈ 0.362 µM)	1 (≈ 1.45 µM)	1 (≈ 1.45 µM)					
